# Screens as filed in PubChem BioAssay.
# GalR3 antag – blocks the human galanin receptor 3; O60755; HEK293 GalR3-CNG cAMP membrane potential fluorescence; galR3 body fused to GalR1 C-terminus; inhibition, % at 3 µM; 360,000 tested, 0.44% active;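 active means inhibition above the screen-wide average plus 3 SD, cut at about 13% in these data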;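 further: forskolin and galanin both at EC90 stimulate the cells; cAMP rise reported by CNG channel membrane potential dye signal; 0% = forskolin plus galanin with DMSO and 100% = forskolin alone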
# NR2E3 ag-1 – activates human NR2E3 receptor; inhibition of corepressor binding, % at 3.98 µM; 360,000 tested, 0.35% active; CHO-S Gal4-NCOR/VP16-NR2E3 two-hybrid, luciferase; Q9Y5X4;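 active means inhibition above the mean of all tested compounds plus 3 SD, cut at about 70% in these data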;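 further: 0% = DMSO with NR2E3 transfected cells and 100% = cells lacking NR2E3 construct; higher means lower luciferase signal from less NR2E3 corepressor binding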
# Target sequence (Q9Y5X4 whole entry, looked up, the tested form may be a part): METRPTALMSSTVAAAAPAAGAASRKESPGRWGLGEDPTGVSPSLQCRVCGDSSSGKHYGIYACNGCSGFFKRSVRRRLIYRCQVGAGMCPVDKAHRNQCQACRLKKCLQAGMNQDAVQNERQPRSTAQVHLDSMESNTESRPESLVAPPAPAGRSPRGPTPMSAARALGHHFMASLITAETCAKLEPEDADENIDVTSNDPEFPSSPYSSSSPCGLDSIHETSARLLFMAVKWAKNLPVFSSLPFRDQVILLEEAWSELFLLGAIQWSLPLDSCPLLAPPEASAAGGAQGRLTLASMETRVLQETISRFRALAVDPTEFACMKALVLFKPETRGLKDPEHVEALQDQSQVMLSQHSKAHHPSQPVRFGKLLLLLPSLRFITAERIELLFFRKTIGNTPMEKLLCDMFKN
# NR2E3 ag-2 – NR2E3 (human) agonism; AID 2300; 320,000 tested, 0.12% active; GST-NR2E3/biotin-RetCOR TR-FRET, 1536-well; Q9Y5X4; inhibition of corepressor binding, % at 4.78 µM;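 active means percent inhibition above the cutoff of mean plus 3 SD of all tested compounds, set per screening campaign, cut at about 20% in these data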;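 further: 0% = DMSO wells and 100% = biotin wells as full block of FRET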
#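 Material: NR2E3–RetCOR corepressor complex | Quantity: 1.35 nM GST-tagged NR2E3 final | Schedule: 5 h at 4 °C | Replication: Singlicate compound wells | Reagent: RetCOR corepressor, biotinylated, 7 nM | Controls: Biotin wells as high control, 0.6% DMSO wells as low control | Signal: TR-FRET, Eu(K)-anti-GST donor, streptavidin-D2 acceptor, ex 340, em 617/671 nm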
# Rev-erbA mod – modulates human Rev-erb alpha binding to DNA. P20393. Rev-erbα–FITC-DNA binding, fluorescence polarization, 90 min. 370,000 tested, 0.79% active. AID 1259318. activity, % at 10 µM;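 active means activity above about 14%, limit read from the data; passing the limit was not always enough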;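 further: 0% = DMSO wells with 35 nM protein and 100% = DMSO wells with 750 nM protein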
# PG9 binder – PG9 antibody binding by small molecule; TR-FRET gp120-PG9 antibody binding; inhibition, % at 6.7 µM; 360,000 tested, 0.43% active; AID 624416; in the data active means inhibition above about 8.5%
# NR2E3 ag conf – confirmation of human NR2E3 agonists. shares compounds with NR2E3 ag-1. CHO-S mammalian two-hybrid NR2E3-NCOR, luciferase luminescence. inhibition, % at 3.98 µM. 2,300 tested, 51% active;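 active means average inhibition above a cutoff equal to the mean inhibition of all tested compounds plus one SD, cut at about 70% in these data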;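 further: 0% = DMSO in NR2E3 cells and 100% = DMSO in cells lacking NR2E3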
# GAL4-VP16 luc – counter-screen for NR2E3 agonists: GAL4-VP16 reporter inhibitors; shares compounds with NR2E3 ag-1; CHO-S GAL4-VP16 luciferase reporter, luminescence; inhibition, % at 3.98 µM; 2,300 tested, 29% active; AID 624379;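 active means mean inhibition above a cutoff equal to the average over all tested compounds plus one standard deviation, cut at about 70% in these data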;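 further: luciferase from a UAS reporter driven by GAL4-VP16 transactivation; 0% = DMSO with VP16-transfected cells and 100% = DMSO with cells lacking VP16; higher means less reporter light so more repression of VP16 activity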
# * = called active by the depositor; / = no result shown. Only some compounds are listed: those with a hit (about 1.8% of all), similar ones and a draw of the others.
SMILES,GalR3 antag,NR2E3 ag-1,NR2E3 ag-2,Rev-erbA mod,PG9 binder,NR2E3 ag conf,GAL4-VP16 luc
CN(CCOc1ccc(Cl)cc1)C(=O)c1cccc(S(=O)(=O)N2CCN(c3ccc(F)cc3)CC2)c1,/,96*,/,/,/,94*,82*
Cc1ccc2nc(N3C(=O)C(O)=C(C(=O)c4cc5ccccc5o4)C3c3cccs3)sc2c1 (centres undefined),/,-124,7,/,/,/,/
N=C1SC(c2ccccc2)C(=O)N1c1ncc(Cc2ccccc2)s1 (centres undefined),-3,71*,0,0,1,-64,-15
O=C1C2C3C=CC(C3)C2C(=O)N1c1ccc(Cc2ccncc2)cc1 (centres undefined),-4,52,3,-3,1,12,34
CSc1nc(N)nc2c1ncn2CC(=O)N1CCN(Cc2c(C)cc(C)cc2C)CC1,-8,80*,/,-1,2,62,68
NC(=S)NN=Cc1nccc2c(C(F)(F)C(F)(F)C(F)(F)F)cccc12,-5,87*,/,0,0,-6,26
CC(C)c1ccc(OC[C@@H](O)CN2CCC(C(O)(c3ccccc3)c3ccccc3)CC2)cc1,/,/,/,-1,/,/,/
Cc1ccc(NC(=O)c2ccccc2NS(=O)(=O)c2ccc(F)cc2)cc1S(=O)(=O)N1CCCCC1,-4,89*,1,1,-1,98*,92*
O=C(NCc1ccco1)C1CCCN(S(=O)(=O)c2ccc([N+](=O)[O-])cc2)C1 (centres undefined),/,/,/,-5,/,/,/
C[C@H](CCC(=O)O)[C@H]1CCC2C3C(CC[C@@]21C)[C@@]1(C)CC[C@@H](O)C[C@H]1C[C@H]3O (some centres undefined),/,/,/,-2,/,/,/
COc1ccc(CN(CCN2CCOCC2)C(=O)c2cccc(F)c2)cc1OC,/,/,/,5,/,/,/
COC(=O)C1CN(Cc2cn(Cc3ccc(C)cc3)nn2)CCS(=O)(=O)N1Cc1ccc(F)cc1 (centres undefined),/,/,/,-8,/,/,/
COc1cccc(-c2ccc(CC[C@H]3O[C@H]4CC[C@@H](CO)O[C@H]4C[C@H]3NC(=O)c3cnccn3)cc2)c1,/,/,/,-3,/,/,/
C=CCn1c(O)c(N=NC(=S)Nc2cccc(C)c2)c2ccccc21,-5,80*,-4,3,0,28,42
Cc1ccc(OCC(=O)Nc2sc3c(c2C#N)CC(C)(C)NC3(C)C)cc1,-2,-8,0,-7,1,/,/
Cc1ccc(S(=O)(=O)Nc2ccccc2NS(=O)(=O)c2ccc(C)cc2)cc1,-8,48,/,-6,1,46,20
CSc1ccccc1C(=O)Nc1nc2ccccc2[nH]1,-1,-64,6,-2,0,/,/
CCCC[C@@H](CCCc1ccc(F)cc1)CCC(=O)N(c1ccccc1)c1ccccc1,/,/,/,2,/,/,/
CCOc1ccc(S(=O)(=O)Nc2ccc3c(c2)n(C)c(=O)n3C)cc1,-10,74*,3,2,0,62,59
COc1cc(/C=N/NC(=O)c2ccccc2)ccc1O,-4,-3,3,-4,0,/,/
CCc1ccc(CCNC(=O)OC2CCC23CCC(c2ccccc2)CC3)cc1 (centres undefined),/,/,/,0,/,/,/
COC(=O)[C@]12C[C@H](CC(=O)NCc3ccccc3)C(=O)N(Cc3ccco3)C1=C[C@H](C(C)(C)C)O[C@@H]2C,/,/,/,2,/,/,/
O=C(O)CCC(=O)N1CCN(c2nc(-c3ccccc3)c3cc(Br)ccc3n2)CC1,-9,10,3,1,8,/,/
CC1(C(=O)Nc2cccc(C#N)c2)CCN1C(=O)Cc1ccc(-c2ccccc2)cc1 (centres undefined),-3,91*,/,-4,-1,98*,90*
CC(C)CCCCCCCCCCCCC(=O)NCC(=O)NC1C(O)C(O)C(Nc2ncnc3nc[nH]c23)OC1C(O)CO (centres undefined),/,100*,/,/,/,100*,101*
CCC(=O)N1CCCc2cc(S(=O)(=O)N3CCN(c4ccccn4)CC3)ccc21,-1,69,-1,-4,0,93*,6
CC(C)c1ccc(NC(=O)O[C@@H]2CC[C@@]34CCCN3C(=O)CCC[C@H]4C2)cc1,/,/,/,-4,/,/,/
CC(=O)Nc1ccc(S(=O)(=O)Nc2ccc3c(c2)CCC3)cc1,-10,51,4,-1,-1,22,29
CNc1nc(Nc2ccc(C)cc2C)c2sccc2n1,-5,49,/,0,0,43,35
O=C(Nc1cccc(Br)c1)OC1CC2CC1[C@H]1CCCCN1[C@H]2Cc1ccccc1 (some centres undefined),/,/,/,3,/,/,/
